Experimental findings from paper PMC3005096 (Steroids, 2010) are described below.

pEC50: −log10 of the molar value. Like-named read-outs stand apart in the source and are kept apart here.

The subject of one test is HaCaT keratinocytes. The test is described as follows: Proliferation of HaCaT keratinocytes. In kind it is cell-based, human. Particulars: for pEC50: read-out: EC50, inhibition of proliferation.
The test system of the next test is SKMEL-188 cells. The test is described as follows: [3H]-thymidine incorporation. In kind it is cell-based, human. Particulars: SKMEL-188, 72 h, [3H]-thymidine last 4 h. In a few lines: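 SKMEL-188 cells were grown in Ham's F-10 with 5% charcoal-treated FBS and synchronized at G0/G1 in serum-free medium. Compounds were added in fresh medium with 5% charcoal-treated FBS for 72 h. [3H]-thymidine (88.0 Ci/mmol) was present at 0.5 μCi/ml final for the last 4 h. Cells were precipitated with 10% TCA and counted by liquid scintillation. Mean ± SD, n=4; one-way ANOVA and t-test.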

Test [1] deals with AbC1 cell line derived from Bomirski hamster melanoma. The test is described as follows: [3H]-thymidine incorporation. The format is cell-based.
The next test concerns melanoma SKMEL-188. The test is described as follows: Colony forming assay. In kind it is cell-based, human. Particulars: SKMEL-188, 0.1, 10 and 1000 nM, 6-10 days. In a few lines: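 SKMEL-188 cells were plated at 500 cells/well in 12-well plates in F10 medium with charcoal-stripped FBS and antibiotic-antimycotic, at 37°C in 5% CO2. They were treated at 0.1, 10 and 1000 nM, with matched ethanol dilution as vehicle control, and grown 6–10 days. Colonies were stained with 0.1% […], then counted and sized from photographs. CFU = colonies/cells plated ×100. Mean ± SEM, n=3 or 4.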

The target of the next test is T1, VDR-EGFP fusion protein (Homo sapiens, UniProt P11473).
T1 sequence (P11473 1-427): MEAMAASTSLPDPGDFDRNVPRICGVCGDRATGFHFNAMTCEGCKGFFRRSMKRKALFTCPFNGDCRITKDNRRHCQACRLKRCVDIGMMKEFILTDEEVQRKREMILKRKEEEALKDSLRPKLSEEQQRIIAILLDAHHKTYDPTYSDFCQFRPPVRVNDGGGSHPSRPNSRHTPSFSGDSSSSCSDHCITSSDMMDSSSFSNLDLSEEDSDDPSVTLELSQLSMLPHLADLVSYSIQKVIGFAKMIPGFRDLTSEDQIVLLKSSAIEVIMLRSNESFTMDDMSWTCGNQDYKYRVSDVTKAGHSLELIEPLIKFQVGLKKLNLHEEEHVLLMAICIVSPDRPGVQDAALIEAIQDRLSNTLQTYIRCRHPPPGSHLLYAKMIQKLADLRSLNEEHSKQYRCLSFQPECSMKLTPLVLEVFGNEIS
Put plainly: VDR translocation into the nucleus. In kind it is cell-based. Particulars: SKMEL-188 transduced with pLenti-CMV-VDR-EGFP, 10 nM, 90 min. In a few lines: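 SKMEL-188 cells were stably transduced with a lentiviral CMV-driven VDR-EGFP fusion construct (10 MOI, 6 μg/ml polybrene). They were exposed to compound for 90 min, fixed in 4% paraformaldehyde, mounted and examined by fluorescence microscopy. In at least 10 fields, cells with fluorescent nuclei were counted and expressed as % of total cells. Student's t-test.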

`C[C@]12CC[C@@H]3C(=CC=C4C[C@@H](O)CC[C@]43C)[C@@H]1CC[C@@H]2C(=O)CO` [21(OH)pL, 3β,21-Dihydroxy-9β,10α-pregna-5,7-dien-20-one]: in the test on HaCaT keratinocytes, the “effect on proliferation of HaCaT cells” value is listed as “no effect”. In the test on HaCaT keratinocytes (Homo sapiens), the pEC50 is less than 6.00. For the same compound, the “inhibition of DNA synthesis” value in the test on SKMEL-188 cells is given as “highest inhibitory potency”; in test [1], “efficiently inhibited DNA synthesis”. For the same compound, the “inhibition of colony formation” value in the test with melanoma SKMEL-188 is given as “less potent inhibitory effect”. Moreover, the “translocation of VDR-GFP fusion protein into the nucleus” value (“translocation” below) at VDR-EGFP fusion protein is listed as “significantly lower”.
`C=C1/C(=C\C=C2/CCC[C@]3(C)[C@@H]([C@H](C)CCCC(C)(C)O)CC[C@@H]23)C[C@@H](O)C[C@@H]1O` [1,25(OH)2D3, reference compound]: the pEC50 in the test with HaCaT keratinocytes (Homo sapiens) is 6.74.
Consider `C=C1CC[C@H](O)C/C1=C/C=C1\CCC[C@]2(C)[C@@H](C(=O)CO)CC[C@@H]12` [21(OH)pD, (5Z,7E)-3β,21-Dihydroxy-9,10-secopregna-5,7,10(19)-trien-20-one], for which the pEC50 with HaCaT keratinocytes is 7.40. Moreover, the “inhibition of DNA synthesis” value with SKMEL-188 cells is listed as “inhibited DNA synthesis”. In addition, the “inhibition of colony formation” value in the test with melanoma SKMEL-188 is “best inhibition”. Further, on VDR-EGFP fusion protein, the “translocation” value is listed as “efficient translocation”.
Turning to `C[C@]12CC[C@H]3C(=CC=C4C[C@@H](O)CC[C@@]43C)[C@@H]1CC[C@@H]2C(=O)CO` [21(OH)7DHP, 3β, 21-Dihydroxypregna-5,7-dien-20-one], the “effect on proliferation of HaCaT cells” value in the test with HaCaT keratinocytes is recorded as “no effect”. Moreover, the pEC50 with HaCaT keratinocytes (Homo sapiens) is less than 6.00. Further, in the test on SKMEL-188 cells, the “inhibition of DNA synthesis” value is “inhibited DNA synthesis”. In addition, the “translocation” value on VDR-EGFP fusion protein is reported as “induced translocation”.
